Assay outcomes: PubChem, The Scripps Research Institute Molecular Screening Center
rCAG RNA binder: r(CAG) repeat RNA binding; TO-PRO-1 dye displacement fluorescence; inhibition, % at 3 µM; hit rate 1.3% among 370,000;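 active = inhibition above the plate cutoff, the mean of all test compounds on that plate plus 3 SD, cut at about 35% in these data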;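 also: 0% = DMSO alone and 100% = 100 µM mitoxantrone as full dye displacement; higher means more dye released from RNA so lower well fluorescence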
core dimer inh: blocks dimerization of HCV core protein | TR-FRET GST/Flag-core106 dimerization, 1536-well | inhibition, % at 5 µM | hit rate 0.33% among 300,000;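 active = inhibition above the mean of all tested compounds plus 3 SD, set per screening campaign, cut at about 45% in these data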
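Test system: GST/Flag-tagged HCV core106 proteins; Medium: KF-containing HEPES buffer, pH 7.45, DTT, CHAPS, BSA; Times: compound-protein-antibody incubation 4 h at 22.5 °C; Detection: TR-FRET 671 and 617 nm emission; Benchmarks: wells lacking GST-core106 and wells with excess unlabelled core106.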
TAAR1 ag: human TAAR1 agonism. AID 624467. Q96RJ0. CHO RD-HGA16 TAAR1, Fluo-8 calcium fluorescence; vehicle wells 0%, saturating PEA agonist 100%. activation, % at 3 µM. hit rate 0.99% among 360,000;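 active = activation above the mean activation of all test compounds in the run plus 3 SD, cut at about 38% in these data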
Target sequence (Q96RJ0 whole entry, looked up): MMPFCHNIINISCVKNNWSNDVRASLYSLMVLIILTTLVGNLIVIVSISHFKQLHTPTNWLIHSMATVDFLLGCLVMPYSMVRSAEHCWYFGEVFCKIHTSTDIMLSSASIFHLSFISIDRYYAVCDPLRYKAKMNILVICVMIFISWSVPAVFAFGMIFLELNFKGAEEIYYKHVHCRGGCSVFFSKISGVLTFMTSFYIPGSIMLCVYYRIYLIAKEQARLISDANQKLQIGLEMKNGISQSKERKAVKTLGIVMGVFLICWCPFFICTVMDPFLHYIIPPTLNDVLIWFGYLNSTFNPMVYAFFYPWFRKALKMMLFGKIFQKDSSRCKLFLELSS
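Assay system – CHO-derived RD-HGA16 cells with stable Gα16 and human TAAR1 · Compound dosing – one-point dosing at 3 µM (nominal) · Incubation – 17-24 h seeding, 75 min 37 °C dye, 30 min RT · Measured by – kinetic Fluo-8 calcium fluorescence · Control set – DMSO vehicle as 0%, PEA at EC100 as 100% · Repeats – single well for each compound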
TAAR1 antagonist: antagonists of human TAAR1; Q96RJ0; inhibition, % at 3 µM; hit rate 1.5% among 360,000; CHO RD-HGA16 TAAR1, Fluo-8 calcium fluorescence, antagonist; AID 624466;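 active = inhibition above a per-plate cutoff, the mean inhibition of test compounds on that plate plus 3 SD, cut at about 49% in these data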;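 also: 0% = DMSO plus EC80 beta-PEA response and 100% = DMSO alone without agonist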
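System: RD-HGA16 CHO cells with stable hTAAR1 and Gα16 | Probe or stimulus: EC80 β-phenethylamine stimulus | Dosing: 3 µM, single point | Times: Dye loading 75 min at 37 °C, then 30 min room temperature | Measured by: Fluo-8 calcium-sensitive fluorescence | Read-out basis: % inhibition of agonist calcium response | Replicates: n of 1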
NS3 helicase inh: blocks Hepatitis C virus NS3 helicase unwinding | inhibition, % at 10.9 µM | NS3 helicase DNA unwinding, Cy5 molecular beacon fluorescence | hit rate 0.56% among 290,000 | AID 1800;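 active = inhibition above the mean of all tested compounds plus 3 SD, set per campaign, cut at about 35% in these data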;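 also: 0% = DMSO wells and 100% = thioflavine S control wells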
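Material: hepatitis C virus NS3 helicase domain fragment enzyme; measured by: Cy5 fluorescence, 0 and 60 min reads; control set: DMSO and thioflavine S; incubation: 60 min unwinding reaction at 25 °C after ATP addition; read-out basis: % inhibition from 60/0 min fluorescence ratio, DMSO 0%, thioflavine S 100%; repeats: singlicate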
* marks the source's active call; other numbers are inactive results. The list is not random: actives were taken first. Their share in the collection is about 3.7%.

How did O=C(C(=O)N1CCC(CNS(=O)(=O)Cc2ccccc2)CC1)c1cccs1 do in these assays?
rCAG RNA binder: 2; TAAR1 ag: 1; TAAR1 antagonist: -10

How did Cc1ccc(-c2nc3ncccn3c2NC(=O)c2ccc(F)cc2)cc1 do in these assays?
rCAG RNA binder: 5

What do the screens show for `C=CC[C@H](CC(=O)N(CCO)Cc1ccccc1)C(=O)N[C@@H](COC(=O)[C@@H](CC=C)Cc1ccc(F)cc1)Cc1c[nH]c2ccccc12`?
rCAG RNA binder: 3; TAAR1 ag: 4; TAAR1 antagonist: 60*

How did COc1cc(/C=C/C(=O)c2ccc3c(c2)OCO3)cc(Cl)c1O do in these assays?
rCAG RNA binder: 14; core dimer inh: 16; TAAR1 ag: 56*; TAAR1 antagonist: 43; NS3 helicase inh: -13

Results for Cc1ccc(OCCOC(=O)c2cc(S(=O)(=O)N3CCCCC3)ccc2N2CCOCC2)cc1 ?
rCAG RNA binder: 2; TAAR1 ag: 0; TAAR1 antagonist: 50*

How did Cc1cccc(OCC(=O)Nc2ccc(N3CCN(C(=O)c4ccco4)CC3)cc2)c1 do in these assays?
rCAG RNA binder: 5; core dimer inh: 17; TAAR1 ag: 16; TAAR1 antagonist: 56*; NS3 helicase inh: -1

What do the screens show for `COc1ccc(/C=N/NS(=O)(=O)c2ccc(F)cc2)cc1COc1cc(F)ccc1[N+](=O)[O-]`?
rCAG RNA binder: 12; core dimer inh: 48*; TAAR1 ag: 2; TAAR1 antagonist: -4; NS3 helicase inh: -1

What do the screens show for `CCOC(=O)Cc1ccc(Nc2nc(NCc3ccccc3)nc3ccsc23)cc1`?
rCAG RNA binder: 1; TAAR1 ag: 2; TAAR1 antagonist: 72*

Results for N[C@H](C(=O)N1CCC[C@@H]1C(=O)N1CCC2CCN(S(=O)(=O)c3ccccc3)CC21)c1ccccc1 (stereo partly drawn) ?
rCAG RNA binder: 2

How did CCCn1c(=O)c(C(=O)Nc2ncccc2C)c(O)c2ccccc21 do in these assays?
rCAG RNA binder: -1; core dimer inh: 6; TAAR1 ag: 40*; TAAR1 antagonist: 0; NS3 helicase inh: -4

How did Cc1ccc(-n2nc(C(=O)NCc3ccco3)c3c4ccccc4n(C)c3c2=O)cc1 do in these assays?
rCAG RNA binder: 12; core dimer inh: 47*; TAAR1 ag: 14; TAAR1 antagonist: 41; NS3 helicase inh: -1

Results for CC(=O)NC(=S)Nc1ccc(S(=O)(=O)N(C)Cc2ccccc2)cc1 ?
rCAG RNA binder: 2; core dimer inh: 2; TAAR1 ag: 17; TAAR1 antagonist: 48; NS3 helicase inh: -28

Results for O=[N+]([O-])c1ccc(C(=S)N2CCC(Cc3ccccc3)CC2)cc1 ?
rCAG RNA binder: 1; core dimer inh: 10; TAAR1 ag: 3; TAAR1 antagonist: 53*; NS3 helicase inh: 0

How did COc1ccc(-c2cc(C(=O)NCc3cn(C)nc3C)c3ccccc3n2)cc1OC do in these assays?
rCAG RNA binder: 1; core dimer inh: -3; TAAR1 ag: 11; TAAR1 antagonist: 8; NS3 helicase inh: -6

What do the screens show for `CCCC[C@@H]1C(=O)N2N=Cc3ccccc3[C@H]2N2N=Cc3ccccc3[C@@H]12`?
rCAG RNA binder: -2

How did Cc1ccc(C)c(S(=O)(=O)Nc2ccc(S(=O)(=O)Nc3ncccn3)cc2)c1 do in these assays?
rCAG RNA binder: 1; TAAR1 ag: 4; TAAR1 antagonist: -3

What do the screens show for `O=C(CCc1ccccc1-c1ccccc1CCNC(=O)c1c(F)cccc1F)NCc1ccccc1`?
rCAG RNA binder: 1

How did C=CCN=C1NC(c2cccc(F)c2)C(C(=O)OC)=C(C)N1Cc1ccccc1C(F)(F)F (stereo not drawn) do in these assays?
rCAG RNA binder: 4; TAAR1 ag: 5; TAAR1 antagonist: 13

How did C/C=C\C=C\C(=O)N1CC2(CC(c3cccc(NC(=O)CC)c3)=NO2)C[C@H]1C(N)=O (stereo partly drawn) do in these assays?
rCAG RNA binder: 9; core dimer inh: 48*; TAAR1 ag: 5; TAAR1 antagonist: -17

Results for Cc1c(CCC(=O)NCCCCCC(=O)O)c(=O)oc2c(C)c3oc4c(c3cc12)CCCC4 ?
rCAG RNA binder: 30; TAAR1 ag: -2; TAAR1 antagonist: -24; NS3 helicase inh: 24

How did CCOc1cc(N2CCOCC2)c(OCC)cc1NC(=O)COc1ncnc2ccccc12 do in these assays?
rCAG RNA binder: -3; core dimer inh: -3; TAAR1 ag: 6; TAAR1 antagonist: -5; NS3 helicase inh: 4

How did Oc1ccc(/C=N/Nc2ccnc3cc(Cl)ccc23)c(O)c1 do in these assays?
rCAG RNA binder: 27; core dimer inh: -12; TAAR1 ag: 44*; TAAR1 antagonist: -24; NS3 helicase inh: -16

How did C[C@]12Cc3ccccc3C1CC1=N[C@@H](c3ccc(C(F)(F)F)cc3)O[C@@]13C[C@@H]2C(=O)N3C1CCN(Cc2ccccc2)CC1 (stereo partly drawn) do in these assays?
rCAG RNA binder: 4; TAAR1 ag: 4; TAAR1 antagonist: -42

How did Cc1cccc(NC(=O)NCCCN2CCN(c3ccc(F)cc3)CC2)c1 do in these assays?
rCAG RNA binder: 0

Results for CCCCCOc1ccc(C(=O)Nc2ccc(S(=O)(=O)Nc3cc(C)on3)cc2)cc1 ?
rCAG RNA binder: 7; core dimer inh: 16; TAAR1 ag: -1; TAAR1 antagonist: 7; NS3 helicase inh: 6

How did CCOc1ccc(C(C)=O)cc1COC(=O)c1ccc2c(c1)NC(=O)CS2 do in these assays?
rCAG RNA binder: 6; TAAR1 ag: 11; TAAR1 antagonist: 52*

Results for CCOC(=O)c1ccccc1OCc1cc(/C=N/NC(=O)c2cccnc2)ccc1OC ?
rCAG RNA binder: 2; core dimer inh: -2; TAAR1 ag: 17; TAAR1 antagonist: 81*; NS3 helicase inh: -30

Results for O=C(CSc1nnc(-c2ccccn2)n1-c1ccccc1)Nc1ccccc1-c1ccccc1 ?
rCAG RNA binder: 6

How did COc1cc(N2CCCC2)c(OC)cc1/C=C1/NC(=S)NC1=O do in these assays?
rCAG RNA binder: 19; core dimer inh: -17; TAAR1 ag: 45*; TAAR1 antagonist: 51*; NS3 helicase inh: 13

What do the screens show for `O=[N+]([O-])c1ccccc1CCc1ccccc1[N+](=O)[O-]`?
rCAG RNA binder: 1; TAAR1 ag: 34; TAAR1 antagonist: 50*

What do the screens show for `CCOC(=O)C1(Cc2ccccc2)CCN(Cc2cccc(C#N)c2)CC1`?
rCAG RNA binder: -3

Results for O=C1NC(Cc2ccccc2)c2nc3ccc(F)cc3c(=O)n2-c2cc(Cl)ccc21 (stereo not drawn) ?
rCAG RNA binder: 6; TAAR1 ag: 17; TAAR1 antagonist: 34

Results for Cn1c(N)c(C(=O)COC(=O)CC2CC3CCC2C3)c(=O)n(C)c1=O (stereo not drawn) ?
rCAG RNA binder: -3; core dimer inh: 0; TAAR1 ag: 40*; TAAR1 antagonist: -5; NS3 helicase inh: 4
